The record followed here is the M2OR odorant receptor database.

Common to all, as to details: stereoisomer not certain
Test [1] has as its target T1, UniProt L7MU75.
T1 sequence (whole entry): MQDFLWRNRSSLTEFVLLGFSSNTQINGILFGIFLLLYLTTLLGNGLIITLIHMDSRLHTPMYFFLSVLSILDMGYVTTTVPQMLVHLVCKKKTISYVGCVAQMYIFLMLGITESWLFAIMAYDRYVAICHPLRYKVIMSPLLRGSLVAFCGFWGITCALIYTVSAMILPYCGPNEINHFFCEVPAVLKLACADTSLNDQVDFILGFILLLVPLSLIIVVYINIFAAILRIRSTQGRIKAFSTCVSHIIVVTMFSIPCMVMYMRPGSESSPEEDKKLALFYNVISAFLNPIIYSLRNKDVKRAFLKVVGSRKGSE
The essentials:
(§1)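 Values were gathered from published papers (main text and supplementary material), with extra details requested from the original authors when needed, and checked for typos and inconsistencies. Each receptor–molecule pair is called responsive (active) if the original authors judged the measured signal statistically different from baseline, and non-responsive (inactive) otherwise. Assay methods varied by source, often transient mammalian cell-line luciferase assays. Recorded details include cell line, G-protein, co-transfected protein and tags.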

For test [2], the target named is T2, UniProt L7N210.
T2 sequence (whole entry): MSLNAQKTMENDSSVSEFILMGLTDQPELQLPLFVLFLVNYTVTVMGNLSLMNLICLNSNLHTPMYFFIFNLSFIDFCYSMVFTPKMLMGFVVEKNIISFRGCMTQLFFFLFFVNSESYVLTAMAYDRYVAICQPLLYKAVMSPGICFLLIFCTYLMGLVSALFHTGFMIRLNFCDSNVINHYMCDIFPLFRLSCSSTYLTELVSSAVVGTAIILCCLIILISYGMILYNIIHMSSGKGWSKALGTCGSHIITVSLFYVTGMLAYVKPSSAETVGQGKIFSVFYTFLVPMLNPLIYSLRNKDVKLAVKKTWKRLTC
The essentials: as §1

Test [3] deals with T3, UniProt Q3KPB0.
T3 sequence (whole entry): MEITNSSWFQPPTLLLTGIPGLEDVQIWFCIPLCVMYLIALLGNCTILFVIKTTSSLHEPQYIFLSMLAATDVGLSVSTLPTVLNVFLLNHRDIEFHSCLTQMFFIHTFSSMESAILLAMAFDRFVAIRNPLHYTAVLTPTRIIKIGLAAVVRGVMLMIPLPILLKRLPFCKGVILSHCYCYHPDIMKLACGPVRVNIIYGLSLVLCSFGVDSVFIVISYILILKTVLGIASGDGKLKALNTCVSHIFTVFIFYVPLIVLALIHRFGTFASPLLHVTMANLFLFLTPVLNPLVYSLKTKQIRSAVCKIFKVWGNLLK
The essentials: as §1

The target of test [4] is T4, UniProt Q3U0P3.
T4 sequence (whole entry): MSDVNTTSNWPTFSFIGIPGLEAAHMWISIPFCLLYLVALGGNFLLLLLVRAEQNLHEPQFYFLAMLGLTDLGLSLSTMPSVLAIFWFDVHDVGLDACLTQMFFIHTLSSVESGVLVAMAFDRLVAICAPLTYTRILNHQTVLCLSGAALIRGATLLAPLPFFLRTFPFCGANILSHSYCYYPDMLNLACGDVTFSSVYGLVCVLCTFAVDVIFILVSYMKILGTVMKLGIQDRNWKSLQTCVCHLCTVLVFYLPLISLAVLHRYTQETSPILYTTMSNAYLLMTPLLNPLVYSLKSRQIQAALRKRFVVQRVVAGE
A digest of the protocol: as §1

Test [5] addresses T5, UniProt Q7TQU8.
T5 sequence (whole entry): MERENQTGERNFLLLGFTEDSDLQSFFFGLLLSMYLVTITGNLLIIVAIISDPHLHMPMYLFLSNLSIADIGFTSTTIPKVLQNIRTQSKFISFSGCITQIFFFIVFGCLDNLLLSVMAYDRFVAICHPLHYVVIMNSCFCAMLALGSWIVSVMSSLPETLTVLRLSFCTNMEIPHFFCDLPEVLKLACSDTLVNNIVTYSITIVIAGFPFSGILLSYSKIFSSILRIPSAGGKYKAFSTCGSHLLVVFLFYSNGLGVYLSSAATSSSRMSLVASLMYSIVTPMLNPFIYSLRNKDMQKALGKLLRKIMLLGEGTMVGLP
A digest of the protocol:
as §1

Test [6] has as its target T6, UniProt Q7TQV4.
T6 sequence (whole entry): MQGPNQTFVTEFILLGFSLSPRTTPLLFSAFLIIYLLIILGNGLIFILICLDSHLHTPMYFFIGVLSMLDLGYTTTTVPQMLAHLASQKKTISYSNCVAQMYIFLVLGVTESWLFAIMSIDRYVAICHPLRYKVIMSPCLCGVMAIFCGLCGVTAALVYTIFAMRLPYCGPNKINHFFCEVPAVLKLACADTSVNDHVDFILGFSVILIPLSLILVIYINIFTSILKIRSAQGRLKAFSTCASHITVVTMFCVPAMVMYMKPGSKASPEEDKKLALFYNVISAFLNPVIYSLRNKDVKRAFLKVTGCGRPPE
The essentials:
as §1

The target of test [7] is T7, UniProt Q7TR71.
T7 sequence (whole entry): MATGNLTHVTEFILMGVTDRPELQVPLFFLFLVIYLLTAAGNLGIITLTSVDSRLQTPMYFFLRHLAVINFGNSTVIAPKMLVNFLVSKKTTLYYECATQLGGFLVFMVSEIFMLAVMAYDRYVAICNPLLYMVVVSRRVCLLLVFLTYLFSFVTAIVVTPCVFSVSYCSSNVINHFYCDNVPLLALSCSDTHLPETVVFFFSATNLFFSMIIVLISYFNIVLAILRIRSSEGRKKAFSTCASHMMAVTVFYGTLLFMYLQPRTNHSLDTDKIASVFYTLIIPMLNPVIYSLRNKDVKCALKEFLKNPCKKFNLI
A digest of the protocol: as §1

Test [8] has as its target T8, UniProt Q7TR79.
T8 sequence (whole entry): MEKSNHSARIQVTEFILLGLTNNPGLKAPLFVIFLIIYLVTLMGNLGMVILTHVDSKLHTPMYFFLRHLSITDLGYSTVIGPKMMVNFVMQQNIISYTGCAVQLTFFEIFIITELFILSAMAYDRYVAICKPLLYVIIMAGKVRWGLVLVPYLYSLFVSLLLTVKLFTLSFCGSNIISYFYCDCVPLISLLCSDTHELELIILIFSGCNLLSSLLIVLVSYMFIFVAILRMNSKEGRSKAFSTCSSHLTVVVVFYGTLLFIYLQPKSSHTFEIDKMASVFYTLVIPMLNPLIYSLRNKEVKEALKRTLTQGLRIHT
The essentials:
as §1

In test [9] the target is T9, UniProt Q7TRA3.
T9 sequence (whole entry): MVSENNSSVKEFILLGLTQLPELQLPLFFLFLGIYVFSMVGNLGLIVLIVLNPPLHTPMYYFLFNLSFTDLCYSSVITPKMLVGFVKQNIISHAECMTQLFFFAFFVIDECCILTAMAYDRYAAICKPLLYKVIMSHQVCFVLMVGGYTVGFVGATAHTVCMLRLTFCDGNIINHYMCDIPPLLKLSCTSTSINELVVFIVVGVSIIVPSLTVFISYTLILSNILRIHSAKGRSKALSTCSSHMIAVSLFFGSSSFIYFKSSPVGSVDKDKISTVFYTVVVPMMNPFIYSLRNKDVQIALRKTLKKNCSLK
A digest of the protocol: as §1

In test [10] the target is T10, UniProt Q7TRE4.
T10 sequence (whole entry): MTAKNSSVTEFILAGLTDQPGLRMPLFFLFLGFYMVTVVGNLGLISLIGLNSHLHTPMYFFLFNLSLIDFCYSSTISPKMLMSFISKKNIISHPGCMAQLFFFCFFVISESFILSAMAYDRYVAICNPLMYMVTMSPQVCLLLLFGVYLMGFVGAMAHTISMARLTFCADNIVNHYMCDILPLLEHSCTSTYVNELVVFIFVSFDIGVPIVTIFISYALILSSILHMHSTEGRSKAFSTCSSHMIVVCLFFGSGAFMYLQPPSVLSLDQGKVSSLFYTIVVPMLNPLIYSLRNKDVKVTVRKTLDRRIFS
The essentials:
as §1

With `CCCCCC(=O)CC`, the “odorant receptor agonist call” value in [1], in test [2], in [3], in test [4], in [5] and in [6] was “inactive” in each case. Besides, the “odorant receptor agonist call” value in [7], in test [8], in test [9] and in test [10] was “inactive” in each case.
On to `CCCC(=O)OCC`, for which, in [1], the “odorant receptor agonist call” value was “inactive”.
Consider `CC(=O)OCC=C(C)C`, for which the “odorant receptor agonist call” value in test [1], in test [2], in test [3], in test [4], in test [5] and in [7] was “inactive” in each case. In addition, the “odorant receptor agonist call” value in [8], in test [9] and in test [10] was “inactive” throughout. In addition, the “odorant receptor agonist call” value in [6] was “active”.
`CC(=O)OCc1ccccc1`: the “odorant receptor agonist call” value in test [1], in [2], in test [3], in [4], in [5] and in test [6] was “inactive” in each case. Moreover, the “odorant receptor agonist call” value in test [7], in test [8], in test [9] and in test [10] was “inactive” each time.
In the case of `CC(=O)Oc1ccccc1`, the “odorant receptor agonist call” value in [1], in test [2], in test [3], in test [4], in test [5] and in test [6] was “inactive” each time. Moreover, the “odorant receptor agonist call” value in test [7], in [8], in [9] and in [10] was “inactive” throughout.
Take `CCCCC(C)=O`: the “odorant receptor agonist call” value in [1], in test [2], in [3], in test [4], in test [5] and in test [6] was “inactive” in each case. Also, the “odorant receptor agonist call” value in [7], in [8], in test [9] and in [10] was “inactive” in each case.
